Drawing on ChEMBL document CHEMBL1129642, “Design, synthesis, and evaluation of 2 beta-alkenyl penam sulfone acids as inhibitors of beta-lactamases” (J Med Chem, 1996), this text covers MIC, IC50 and Ks for 5 compounds.

The nature of series [1]: Compound was tested for inhibition of pTEM-4 from Escherichia coli in combination with Ceftriaxone. The class given is functional. In short, it runs like this:
(§1)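 MICs determined by serial 2-fold dilution in Mueller-Hinton broth with an inoculum of approximately 10⁵ cfu/mL. The test compound was combined with ceftriaxone.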

For series [2], the system named is Pseudomonas aeruginosa. The experiment in a line: Compound was tested for inhibition of Pseudomonas aeruginosa 18SH in combination with Ceftriaxone. The class given is functional. The procedure, abridged:
as §1

The subject of series [3] is Citrobacter freundii. Briefly: Compound was tested for inhibition of Citrobacter freundii 1928 in combination with Ceftriaxone. The format is functional. In short, it runs like this:
as §1

Series [4] can be described thus: Compound was tested for inhibition of pTEM-3 from Escherichia coli in combination with Ceftriaxone. The class given is functional. In short, it runs like this:
as §1

Series [5] deals with Enterobacter cloacae. Briefly: Compound was tested for inhibition of Ent. cloacae 908R in combination with Ceftriaxone. The format is functional, organism-based. In short, it runs like this:
as §1

Series [6] can be described thus: (§2) Compound was tested for inhibition of TEM-3, class A of beta-lactamases. The class given is functional, Escherichia coli.
Series [7] in a line: (§3) Compound was tested for inhibition of TEM-1, class A of beta-lactamases. The class given is functional, Escherichia coli.
The test system of a further series is Bacillus licheniformis. The experiment in a line: Compound was tested for inhibition of Bacillus licheniformis 749/C, class A of beta-Lactamases. The format is functional, organism-based.
Series [8] relates to Citrobacter freundii. The experiment in a line: Compound was tested for inhibition of Citrobacter freundii 1928 in combination with Ceftriaxone (expressed in MIC). The class given is functional, organism-based.
The target of series [9] is T1, Beta-lactamase TEM (Escherichia coli, UniProt P62593). The experiment in a line: Compound was tested for inhibition of Beta-lactamase from RTEM-2.
Series [10] concerns Escherichia coli. The experiment in a line: (§4) Compound was tested for the half saturation constant derived from concentration dependence studies in Escherichia coli TEM-3. The class given is functional. The procedure, abridged: (§5)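 Purified β-lactamases (C. freundii 1928, E. coli SNO3, TEM-3, SHV-2) reacted with inhibitor. K_S is the half-saturation constant for forming the acyl-enzyme complex, taken from the concentration dependence of that reaction. It was obtained together with the acylation rate k_on and the acyl-enzyme breakdown rate k_off, using previously published kinetic methods.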

In series [11] the test system is Escherichia coli. Briefly: (§6) Compound was tested for the half saturation constant derived from concentration dependence studies in Escherichia coli SHV-2. The format is functional. In short, it runs like this: as §5
Series [12] has as its target T2, Beta-lactamase (Bacillus licheniformis, UniProt P00808). Briefly: Compound was tested for inhibition of Beta-lactamase from Bacillus licheniformis 749/C.
Series [13] concerns the target Penicillin-binding protein 2b (Staphylococcus aureus, UniProt Q9XDB3). Briefly: Compound was tested for inhibition of Penicillin-binding protein 3 from Staphylococcus aureus (Schoch). The procedure, abridged:
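Competition for penicillin binding measured on S. aureus Schoch membrane fragments with 14C-labelled benzylpenicillin as the probe. The value is the IC50 (µM) for the PBP 3 band.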

The target of series [14] is T3, Beta-lactamase (Pseudomonas aeruginosa (strain ATCC 15692 / PAO1 / 1C / PRS 101 / LMG12228), UniProt P24735). Briefly: Compound was tested for inhibition of Beta-lactamase from Pseudomonas aeruginosa GN10362.
The target of the next series is Beta-lactamase pse-1 (Escherichia coli, UniProt Q2V0Y6). Briefly: Compound was tested for inhibition of Beta-lactamase from PSE-1.
The target in the next series is Beta-lactamase SHV-1 (Escherichia coli, UniProt P0AD63). Briefly: Compound was tested for inhibition of Beta-lactamase from SHV-2.
For series [15], the system named is Citrobacter freundii. Briefly: (§7) Compound was tested for the half saturation constant derived from concentration dependence studies in Citrobacter freundii. The class given is functional. In short, it runs like this:
as §5

Series [16] concerns Escherichia coli. The experiment in a line: (§8) Compound was tested for the half saturation constant derived from concentration dependence studies in Escherichia coli SNO3. The format is functional. The procedure, abridged:
as §5

For series [17], the target named is T1, Beta-lactamase TEM. Briefly: Compound was tested for inhibition of Beta-lactamase from RTEM-1.
Series [18] has as its target Beta-lactamase (Staphylococcus aureus, UniProt P00807). Briefly: Compound was tested for inhibition of Beta-lactamase from Staphylococcus aureus PCI.
For series [19], the target named is Metallo-beta-lactamase type 2 (Bacteroides fragilis, UniProt P25910). Briefly: Compound was tested for inhibition of Beta-lactamase from Bacteroides fragilis BF 101.
For series [20], the target named is PBP3 from Escherichia coli (K-12) (Escherichia coli, UniProt P0AD68). The experiment in a line: Compound was tested for inhibition of Penicillin-binding protein 3 from Escherichia coli.
For a further series, the target named is Beta-lactamase L1 (Stenotrophomonas maltophilia, UniProt P52700). Briefly: Compound was tested for inhibition of Beta-lactamase from Xanthomonas maltophila 328.
In series [21] the test system is Enterobacter cloacae. The experiment in a line: Compound was tested for inhibition of Ent. cloacae 908R in combination with Ceftriaxone (expressed in MIC). The format is functional, organism-based. In short, it runs like this:
as §1

In the next series the target is Beta-lactamase OXA-1 (Escherichia coli, UniProt P13661). The experiment in a line: Compound was tested for inhibition of Beta-lactamase from OXA-1.
The target in series [22] is T3, Beta-lactamase. Briefly: Compound was tested for inhibition of Beta-lactamase from Pseudomonas aeruginosa MK-1184.
Series [23] relates to Pseudomonas aeruginosa. The experiment in a line: Compound was tested for inhibition of Pseudomonas aeruginosa 18SH in combination with Ceftriaxone (expressed in MIC). The format is functional, organism-based. In short, it runs like this: as §1
Series [24] concerns Citrobacter freundii. Described as §7. The class given is organism-based. The procedure, abridged: as §5
Series [25] relates to Escherichia coli. The series is described as §6. The format is organism-based. The procedure, abridged: as §5
Series [26] relates to Escherichia coli. The series is described as §4. The class given is organism-based. The procedure, abridged: as §5
Series [27] has as its system Escherichia coli. Described as §8. The class given is organism-based. The procedure, abridged:
as §5

Series [28] addresses T3, Beta-lactamase. The experiment in a line: Compound was tested for inhibition of Pseudomonas aeruginosa 18SH, class C of Beta-lactamase.
Series [29] addresses Beta-lactamase (Escherichia coli K-12, UniProt P00811). The experiment in a line: Compound was tested for inhibition of Escherichia coli AmpC, class C of Beta-lactamase.
The nature of series [30]: as §2. Further details: species or system Escherichia coli.
The nature of series [31]: (§9) Compound was tested for inhibition of pTEM-4 from Escherichia coli in combination with Ceftriaxone (not active). In short, it runs like this: as §1
In series [32] the target is Peptidoglycan D,D-transpeptidase MrdA (Escherichia coli K-12, UniProt P0AD65). The experiment in a line: Compound was tested for inhibition of Penicillin-binding protein 2 from Escherichia coli.
The target of series [33] is T2, Beta-lactamase. Briefly: Compound was tested for inhibition of Bacillus licheniformis 749/C, class A of Beta-lactamase.
For series [34], the target named is Penicillin-binding protein 4 (Staphylococcus aureus, UniProt P72355). Briefly: Compound was tested for inhibition of Penicillin-binding protein 4 from Staphylococcus aureus (Schoch).
Series [35] can be described thus: as §3. Further details: species or system Escherichia coli.
In series [36] the target is Beta-lactamase (Citrobacter freundii, UniProt P05193). Briefly: Compound was tested for inhibition of Citrobacter freundii 1928, class C of Beta-lactamase.
Series [37] addresses T4, Penicillin-binding protein 1B (Escherichia coli K-12, UniProt P02919).
T4 sequence (P02919 whole entry): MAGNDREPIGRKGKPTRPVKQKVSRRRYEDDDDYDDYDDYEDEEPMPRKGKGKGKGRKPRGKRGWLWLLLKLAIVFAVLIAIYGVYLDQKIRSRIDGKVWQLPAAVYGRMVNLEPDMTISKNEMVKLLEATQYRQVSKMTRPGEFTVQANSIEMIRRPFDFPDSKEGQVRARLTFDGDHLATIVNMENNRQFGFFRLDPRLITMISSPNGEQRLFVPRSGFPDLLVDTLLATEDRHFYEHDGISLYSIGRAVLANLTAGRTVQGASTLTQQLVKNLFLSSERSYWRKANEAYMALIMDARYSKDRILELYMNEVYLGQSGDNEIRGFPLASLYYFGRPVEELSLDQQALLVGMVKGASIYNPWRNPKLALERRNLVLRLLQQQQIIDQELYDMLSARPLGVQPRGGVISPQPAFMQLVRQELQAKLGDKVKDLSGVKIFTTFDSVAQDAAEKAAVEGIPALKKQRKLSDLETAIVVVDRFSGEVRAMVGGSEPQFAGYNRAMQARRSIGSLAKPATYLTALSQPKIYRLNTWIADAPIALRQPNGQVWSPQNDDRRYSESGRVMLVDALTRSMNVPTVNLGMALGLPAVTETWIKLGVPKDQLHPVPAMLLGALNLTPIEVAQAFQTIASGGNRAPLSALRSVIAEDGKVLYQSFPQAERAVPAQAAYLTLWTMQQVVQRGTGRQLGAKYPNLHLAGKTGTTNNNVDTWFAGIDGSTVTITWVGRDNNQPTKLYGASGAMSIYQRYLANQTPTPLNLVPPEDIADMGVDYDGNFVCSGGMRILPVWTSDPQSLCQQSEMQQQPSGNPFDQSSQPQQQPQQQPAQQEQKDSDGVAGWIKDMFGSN
Briefly: Compound was tested for inhibition of Penicillin-binding protein 1b from Escherichia coli. The procedure, abridged: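 Penicillin binding was assayed on membrane fragments from E. coli W3110 or S. aureus Schoch, using ¹⁴C-labeled benzylpenicillin as the probe. IC₅₀ values are reported in µM.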

Series [38] is described as follows: Compound was tested for inhibition of Penicillin-binding protein 1 from Staphylococcus aureus (Schoch).
Series [39] is described as follows: (§10) Compound was tested for inhibition of pTEM-3 from Escherichia coli in combination with Ceftriaxone (expressed in MIC). In short, it runs like this:
as §1

Series [40] in a line: as §9. The class given is functional.
Series [41] in a line: as §10. The format is functional.

For orientation: MIC means the lowest concentration found to suppress growth. What is called IC50 is the concentration needed to halve the response being measured.

Structures are written as SMILES.

T3 sequence (P24735 whole entry): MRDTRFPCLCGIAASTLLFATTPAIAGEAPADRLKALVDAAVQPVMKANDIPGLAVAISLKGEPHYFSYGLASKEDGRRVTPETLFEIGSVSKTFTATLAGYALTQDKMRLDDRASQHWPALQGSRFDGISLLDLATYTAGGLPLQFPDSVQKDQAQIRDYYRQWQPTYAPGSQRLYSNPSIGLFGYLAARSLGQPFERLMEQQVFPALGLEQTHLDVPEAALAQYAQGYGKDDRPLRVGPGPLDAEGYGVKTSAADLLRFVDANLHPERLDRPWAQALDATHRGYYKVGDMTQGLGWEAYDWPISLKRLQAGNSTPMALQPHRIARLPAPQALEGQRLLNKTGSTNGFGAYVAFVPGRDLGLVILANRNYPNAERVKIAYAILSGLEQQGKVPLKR
T2 sequence (P00808 whole entry): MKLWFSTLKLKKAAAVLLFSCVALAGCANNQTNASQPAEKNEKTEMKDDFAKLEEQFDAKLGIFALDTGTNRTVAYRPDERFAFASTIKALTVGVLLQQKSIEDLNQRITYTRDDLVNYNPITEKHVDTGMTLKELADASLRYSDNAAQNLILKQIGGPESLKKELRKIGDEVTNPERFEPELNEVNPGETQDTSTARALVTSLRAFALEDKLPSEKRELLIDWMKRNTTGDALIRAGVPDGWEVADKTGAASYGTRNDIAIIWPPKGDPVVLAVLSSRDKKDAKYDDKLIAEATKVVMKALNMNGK
Beta-lactamase L1, sequence (P52700 whole entry): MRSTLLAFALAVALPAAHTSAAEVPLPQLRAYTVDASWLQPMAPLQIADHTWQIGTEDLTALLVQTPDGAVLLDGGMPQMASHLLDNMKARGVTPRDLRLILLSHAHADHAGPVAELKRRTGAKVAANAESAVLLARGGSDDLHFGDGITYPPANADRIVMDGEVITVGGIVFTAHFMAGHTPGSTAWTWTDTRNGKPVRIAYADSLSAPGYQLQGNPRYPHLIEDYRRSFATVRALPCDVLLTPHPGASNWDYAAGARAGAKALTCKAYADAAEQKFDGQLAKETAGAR
T1 sequence (P62593 whole entry): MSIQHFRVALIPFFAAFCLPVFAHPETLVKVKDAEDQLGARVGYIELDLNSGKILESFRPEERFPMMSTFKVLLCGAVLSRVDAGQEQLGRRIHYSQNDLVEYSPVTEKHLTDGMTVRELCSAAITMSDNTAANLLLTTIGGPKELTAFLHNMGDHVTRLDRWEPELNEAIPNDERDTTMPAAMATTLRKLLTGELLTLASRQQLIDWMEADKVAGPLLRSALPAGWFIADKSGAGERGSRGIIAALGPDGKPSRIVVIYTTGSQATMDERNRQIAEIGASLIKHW
Beta-lactamase SHV-1, sequence (P0AD63 22-286 limits assumed): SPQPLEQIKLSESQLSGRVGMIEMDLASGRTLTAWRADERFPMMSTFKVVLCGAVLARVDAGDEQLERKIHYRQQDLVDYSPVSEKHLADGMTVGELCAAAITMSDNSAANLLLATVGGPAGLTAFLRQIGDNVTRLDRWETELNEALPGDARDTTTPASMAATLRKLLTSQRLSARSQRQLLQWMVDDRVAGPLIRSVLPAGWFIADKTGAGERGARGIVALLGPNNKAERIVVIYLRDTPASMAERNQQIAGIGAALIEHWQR
PBP3 from Escherichia coli (K-12), sequence (P0AD68 whole entry, looked up): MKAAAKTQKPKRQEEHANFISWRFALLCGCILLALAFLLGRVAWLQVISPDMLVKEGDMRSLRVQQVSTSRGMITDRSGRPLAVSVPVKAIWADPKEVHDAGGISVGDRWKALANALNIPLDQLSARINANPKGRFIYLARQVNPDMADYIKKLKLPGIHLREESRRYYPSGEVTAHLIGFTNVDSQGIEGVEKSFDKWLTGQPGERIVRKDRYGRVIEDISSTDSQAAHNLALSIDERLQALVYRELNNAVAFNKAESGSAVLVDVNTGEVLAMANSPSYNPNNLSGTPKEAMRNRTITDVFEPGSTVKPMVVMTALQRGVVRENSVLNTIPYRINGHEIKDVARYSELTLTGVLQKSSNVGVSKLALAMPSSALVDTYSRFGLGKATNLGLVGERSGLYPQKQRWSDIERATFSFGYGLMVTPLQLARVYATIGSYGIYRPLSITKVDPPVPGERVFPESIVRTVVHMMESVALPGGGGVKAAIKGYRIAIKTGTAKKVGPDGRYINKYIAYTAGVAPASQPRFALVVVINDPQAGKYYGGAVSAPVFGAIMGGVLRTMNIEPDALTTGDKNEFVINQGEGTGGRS
Penicillin-binding protein 2b, sequence (Q9XDB3 whole entry, the tested form may be a part): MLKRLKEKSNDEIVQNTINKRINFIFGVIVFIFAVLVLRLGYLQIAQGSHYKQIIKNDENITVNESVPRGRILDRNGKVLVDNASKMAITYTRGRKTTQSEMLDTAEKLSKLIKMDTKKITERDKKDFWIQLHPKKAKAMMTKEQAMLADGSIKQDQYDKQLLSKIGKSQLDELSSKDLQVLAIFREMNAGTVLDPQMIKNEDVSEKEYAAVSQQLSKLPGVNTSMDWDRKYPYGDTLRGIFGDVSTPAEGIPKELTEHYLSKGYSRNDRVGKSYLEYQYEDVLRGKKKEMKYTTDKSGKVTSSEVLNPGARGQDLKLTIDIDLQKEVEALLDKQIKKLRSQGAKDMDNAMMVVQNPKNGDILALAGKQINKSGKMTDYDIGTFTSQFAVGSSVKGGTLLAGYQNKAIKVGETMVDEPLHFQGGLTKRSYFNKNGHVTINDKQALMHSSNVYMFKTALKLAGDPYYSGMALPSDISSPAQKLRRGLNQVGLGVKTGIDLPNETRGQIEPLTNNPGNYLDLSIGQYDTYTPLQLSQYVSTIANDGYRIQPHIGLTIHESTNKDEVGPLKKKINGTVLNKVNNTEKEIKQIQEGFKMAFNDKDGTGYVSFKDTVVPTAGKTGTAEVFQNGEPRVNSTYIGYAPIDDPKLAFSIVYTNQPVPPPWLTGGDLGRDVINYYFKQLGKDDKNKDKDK
Beta-lactamase (Citrobacter freundii, UniProt P05193), sequence (P05193 whole entry): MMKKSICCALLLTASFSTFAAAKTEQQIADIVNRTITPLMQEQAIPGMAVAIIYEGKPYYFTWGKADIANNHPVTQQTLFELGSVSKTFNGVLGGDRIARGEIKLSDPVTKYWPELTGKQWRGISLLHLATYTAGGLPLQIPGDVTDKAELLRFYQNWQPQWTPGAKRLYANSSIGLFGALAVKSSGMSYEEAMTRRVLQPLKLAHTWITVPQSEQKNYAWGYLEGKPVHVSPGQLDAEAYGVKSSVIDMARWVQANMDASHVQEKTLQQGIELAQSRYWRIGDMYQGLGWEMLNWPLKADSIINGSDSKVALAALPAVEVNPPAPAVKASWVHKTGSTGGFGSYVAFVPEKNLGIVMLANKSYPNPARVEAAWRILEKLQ
Beta-lactamase OXA-1, sequence (P13661 whole entry): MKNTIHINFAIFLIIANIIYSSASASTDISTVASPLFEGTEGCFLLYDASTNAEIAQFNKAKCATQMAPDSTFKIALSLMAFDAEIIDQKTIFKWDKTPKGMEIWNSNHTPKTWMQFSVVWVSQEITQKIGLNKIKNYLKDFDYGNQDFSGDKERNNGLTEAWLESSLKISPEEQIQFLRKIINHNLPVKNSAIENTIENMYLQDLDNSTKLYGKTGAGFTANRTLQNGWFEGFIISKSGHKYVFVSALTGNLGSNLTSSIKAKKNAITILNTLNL
Beta-lactamase (Staphylococcus aureus, UniProt P00807), sequence (P00807 whole entry): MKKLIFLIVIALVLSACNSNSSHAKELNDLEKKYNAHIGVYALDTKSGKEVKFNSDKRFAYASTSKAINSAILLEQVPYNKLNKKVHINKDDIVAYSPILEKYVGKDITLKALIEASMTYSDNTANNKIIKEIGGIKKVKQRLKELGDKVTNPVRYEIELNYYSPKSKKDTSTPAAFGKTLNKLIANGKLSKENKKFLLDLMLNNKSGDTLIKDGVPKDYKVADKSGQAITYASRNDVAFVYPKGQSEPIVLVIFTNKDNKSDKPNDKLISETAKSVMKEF
Peptidoglycan D,D-transpeptidase MrdA, sequence (P0AD65 whole entry): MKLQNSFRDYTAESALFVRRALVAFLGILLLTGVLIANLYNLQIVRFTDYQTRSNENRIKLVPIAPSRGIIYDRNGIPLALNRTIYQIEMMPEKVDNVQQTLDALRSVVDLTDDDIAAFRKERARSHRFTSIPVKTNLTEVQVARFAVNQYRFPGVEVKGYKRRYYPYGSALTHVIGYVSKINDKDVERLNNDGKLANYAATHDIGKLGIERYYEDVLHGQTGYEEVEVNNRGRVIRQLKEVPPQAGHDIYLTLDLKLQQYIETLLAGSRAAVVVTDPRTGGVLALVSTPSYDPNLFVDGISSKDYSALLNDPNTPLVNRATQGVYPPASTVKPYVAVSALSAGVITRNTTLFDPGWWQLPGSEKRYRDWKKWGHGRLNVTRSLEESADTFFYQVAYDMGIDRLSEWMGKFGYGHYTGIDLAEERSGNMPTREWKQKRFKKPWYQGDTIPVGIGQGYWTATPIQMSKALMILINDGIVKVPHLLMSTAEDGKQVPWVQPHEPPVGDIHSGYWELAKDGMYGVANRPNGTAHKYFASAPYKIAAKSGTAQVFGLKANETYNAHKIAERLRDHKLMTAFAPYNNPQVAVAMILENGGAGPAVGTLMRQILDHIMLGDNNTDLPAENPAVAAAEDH
Penicillin-binding protein 4, sequence (P72355 whole entry): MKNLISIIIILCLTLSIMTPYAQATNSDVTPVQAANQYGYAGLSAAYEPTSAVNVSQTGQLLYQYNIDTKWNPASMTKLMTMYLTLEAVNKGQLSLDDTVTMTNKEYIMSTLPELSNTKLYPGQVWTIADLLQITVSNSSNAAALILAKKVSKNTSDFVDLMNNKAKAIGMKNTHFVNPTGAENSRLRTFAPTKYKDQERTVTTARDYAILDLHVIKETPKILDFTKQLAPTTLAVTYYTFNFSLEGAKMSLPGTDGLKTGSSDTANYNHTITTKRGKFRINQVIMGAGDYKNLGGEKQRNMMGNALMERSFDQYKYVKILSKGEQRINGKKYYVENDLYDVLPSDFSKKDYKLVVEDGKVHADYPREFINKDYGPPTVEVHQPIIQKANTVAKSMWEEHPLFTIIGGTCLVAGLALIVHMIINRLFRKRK

With `C[C@]1(/C=C/COC(N)=O)[C@H](C(=O)O)N2C(=O)C[C@H]2S1(=O)=O`, the MIC in series [1] was determined as 4 µg/mL; in the series on Pseudomonas aeruginosa [2], 8 µg/mL; in the series with Citrobacter freundii [3] it was 4 µg/mL; in series [4], 1 µg/mL; in the series with Enterobacter cloacae [5] it was 8 mg/L. Besides, the IC50 in [6] was 760 nM; in [7] it was 9.1 µM; with Bacillus licheniformis it was 6.5 µM.
On to `C[C@]1(C=CC#N)[C@H](C(=O)O)N2C(=O)C[C@H]2S1(=O)=O` [Ro-481220], for which the MIC with Citrobacter freundii [8] came to 1 mg/L; in the series with Enterobacter cloacae [21], 1 mg/L; with Pseudomonas aeruginosa [23], 4 mg/L. The IC50 against Beta-lactamase TEM [9] was 980 nM; at Beta-lactamase [12], 320 nM; in [13] it was 170 µM; against Beta-lactamase [14], 860 nM; at Beta-lactamase pse-1, 90 nM; on Beta-lactamase SHV-1, 540 nM. Further, the IC50 is 1070 nM at Beta-lactamase TEM [17]; 250 nM on Beta-lactamase [18]; 200 µM in [19]; over 340 µM in [20]; 0.024 mM against Beta-lactamase L1; 100 nM against Beta-lactamase OXA-1. Further, the figures for the IC50 against Beta-lactamase [22] and in the series with Bacillus licheniformis were 1970 nM and 0.32 µM, respectively. In addition, the Ks worked out at 0.56 µM in the series with Escherichia coli [10], 2.3 µM in the series with Escherichia coli [11], 125 µM with Citrobacter freundii [15] and 377 µM in the series with Escherichia coli [16].
Consider `C[C@]1(Cn2ccnn2)[C@H](C(=O)O)N2C(=O)C[C@H]2S1(=O)=O` [TAZOBACTAM], for which the Ks with Citrobacter freundii [24] amounted to 110 µM; in the series on Escherichia coli [25], 5 µM; in the series on Escherichia coli [26], 0.74 µM; in the series with Escherichia coli [27], 325 µM. The compound also came in with an IC50 against Beta-lactamase L1 of 4 mM.
With `C[C@]1(/C=C/C[n+]2ccccc2)[C@H](C(=O)O)N2C(=O)C[C@H]2S1(=O)=O`, the IC50 against Beta-lactamase [28] was 75 µM; against Beta-lactamase [29], 330 µM; in series [30], 140 nM; in series [32] it was 297 µM; against Beta-lactamase [33], 1800 nM; in series [34], 15 µM. The IC50 was 3.6 µM in series [35], 16 µM against Beta-lactamase [36], over 10 mM in series [37] and 15 µM in series [38]. For the same compound, the MIC in series [31] is 0.5 mg/L; with Enterobacter cloacae [21], 8 mg/L; in series [39] it was 0.25 mg/L; in the series on Pseudomonas aeruginosa [23], over 16 mg/L.
As to `CC(=O)/C=C\[C@@]1(C)[C@H](C(=O)O)N2C(=O)C[C@H]2S1(=O)=O`, the MIC worked out at 1 mg/L with Citrobacter freundii [8]; 2 mg/L in the series on Enterobacter cloacae [21]; 2 mg/L in series [40]; 0.25 mg/L in series [41]; 32 mg/L in the series with Pseudomonas aeruginosa [23]. The IC50 in series [6] stood at 420 nM; in series [7] it was 10 µM; in the series on Bacillus licheniformis it was 3.9 µM.
